System: MS2 coat protein
Experiment: apparent Kd, MS2 coat protein; higher = weaker binding; RNA-MaP array; FMN 200 µM where present
Procedure, shortened: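 On Illumina sequencing-chip clusters, designs were transcribed by stalled E. coli RNA polymerase and titrated with SNAP-549-labelled MS2 coat protein (0.7 or 1.5 nM, doubling to 3 µM), without and then with constant ligand, in 100 mM Tris-HCl pH 7.5, 80 mM KCl, 4 mM MgCl2, BSA, DTT, yeast tRNA and Tween-20. Apparent Kd is the median of filtered per-cluster curve fits to green signal normalised to red-channel RNA signal and control-cluster median Fmax.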

[1] = designed as: ON switch for flavin mononucleotide, no ligand
[2] = ligand present: flavin mononucleotide, designed as: ON switch for flavin mononucleotide
[3] = designed as: OFF switch for flavin mononucleotide, no ligand
[4] = ligand present: flavin mononucleotide, designed as: OFF switch for flavin mononucleotide

Sequence | apparent Kd [1] [nM] | apparent Kd [2] [nM] | apparent Kd [3] [nM] | apparent Kd [4] [nM]
UACAACUUCGUAGGAUAUGUAUAUAAUUUCUACAUGAGGAUCACCCAUGUUAGCAUUUUUUAUUGACAGAAGGACGUAAUCUAA | 7.55 | 5.89 | – | –
AGACUCUCUGGAGGAUAUCAUAGUCGUUGACUAUGAGAAGGUUAGCUAUCUUACAUGAGGAUCACCCAUGUGAUCUCUCUCGAG | – | – | 18.1 | 14.6
CGACAAGUCGUAGGAUAUGGUGAUGUACAUGAGGAUCACCCAUGUCCGUCUUCUCUCACAAGAUGCCAGAAGGGCGACUUCCGG | 676 | 404 | – | –
AACAAUCUAUCUGAGGAUAUUAUGAAAUAAACAUGAGGAUCACCCAUGUGCAGGAAAACUGCAUAUGAGAAGGCAGAUAGAUUGA | 428 | 18.5 | – | –
UUGGACGUCGUAGGAUAUGUAGGAUAUUCCUACAUGAGGAUCACCCAUGUUGACAUGGAAGAAGGACAGAAGGACGAAGUCCAU | 261 | 4.54 | – | –
GUCUUUUUACAGAAGGUGUUUAACAUGAGGAUCACCCAUGUAUAUAUGGUUAAAUUUGAUAAUAACAAGGAUAUGUACUAAUCA | 53.4 | 46.4 | – | –
UCAGUAGAGUCAGGAUAUACGUUAAAAUUUCCUCACAUGAGGAUCACCCAUGUAGAAGGGACUCUACUGUAAGUCGGAAACGAC | – | – | 35.2 | 686
UAAGCCGGGUCUGCAUGAGCUUACAUGAGGAUCACCCAUGUAAGAAGGGACGCUACGUUAUAGUGUCAGGAUAUUGCGAACGGG | – | – | 5.15 | 5.66
GAGUAGUUGGGAGGAUAUCGAUUGUUAUAGAAUCGAGAAGGUUCUAACAUGAGGAUCACCCAUGUAGGACUAUUCCUGUGUAUC | 71.8 | 65.4 | – | –
AGAACAUGAGGAUCACCCAUGUAAAGGUCGGUCAAUAAGGGUGAGGAUAUGCUUAAAAUAAGGUAGCAGAAGGUACUUGGUGCA | 398 | 508 | – | –
CAUGUCCUCACAGGAUAUGCACCACUUUGUGGUGCAGAAGGGUGGAAACAUGAGGAUCACCCAUGUGGACAUGAUAUAUUUAAG | 142 | 24.8 | – | –
UGGUACUAGGGAGGAUAUGGGAAGAUACAUGAGGAUCACCCAUGUUUAAGAAUGCCGAGUGGCAACUAGAAGGCCCUAGUACCU | 478 | 20.5 | – | –
UAUAUACAUGAGGAUCACCCAUGUGAGGAUAUGCUUUAUUAUUAUUAUUAUUAUUAUUGCAGAAGGUACAUUAU | – | – | 28.9 | 28.8
CCGGCUUAGGAGGAUAUGGGAGUCGAUAGACACCCAGAAGGCCUAACAUGAGGAUCACCCAUGUGUCCUACCGG | – | – | 23.4 | 109
UAUUUAUAAUAUAUUAACAUGAGGAUCACCCAUGUCGCUAGACAGGAUAUAUUUUAUUUUUUUAAGUAGAAGGGUCAUAUAUUU | 68 | 85.9 | – | –
CUUCCAGUUGCAGGAUAUCGGGAGGAGAGAUUACGAGAAGGGCAACAUGAGGAUCACCCAUGUAUGUGCUUGGGACAACCUAUC | – | – | 13.2 | 38.2
GGUAUGCAGCAGGAUAUCCAUCCGCGGUAUGGUGGAGAAGGGCUGACAUGAGGAUCACCCAUGUGCGUCCUAGG | – | – | 32.8 | 87.6
ACUGGGCGCCGACCCAUGUCUAUGGAGGAUAUUACUGCCGGUAUCUCACAUGAGGAUCACCCAUGUAAGAAGGCCAUAAACACC | – | – | 19.5 | 221
GUAUUAUAGAUCCAUUUAUUCAACAUGAGGAUCACCCAUGUGCAGGAUAUCGUGUGUUUUAUAUUCGAGAAGGGCAAAUUCAUU | – | – | 28.9 | 81.8
CUUGUGUUAGGAUAUGCGCCCUGAAGUGGCAGGGCCAGAGAGCAGAAGGGACAUGAGGAUCACCCAUGUGUGAC | – | – | 84.3 | 127
ACAUGAGGAUCACCCAUGUUAAACGAGGAUAUUUGACUGCACAUGAGGUUCACCCAUGUUCUGCCGAAGAAGGUGUAAAUAAUU | 39.2 | 31.2 | – | –
AAAAAACAUGAGGAUCACCCAUGUGAGGAUAUGGAAAAAAAAAAAAAAAAAAAAAAAACCAGAAGGCACAAAAA | – | – | 92.6 | 60
UGGUCACAUGAGGAUCACCCAUGUCAGGAUAUCUACAUUGAAGCCUCGGCUUCAAUGUAGAGAAGGGAUAUAAU | – | – | 65.5 | 148
GGAUAGGACAGAGGAUAUACGUGCUAGAGAUACUAGCAAAAUUUCCUCACAUGAGGAUCACCCAUGUAGAAGGCUGUCCUAUCA | – | – | 16.7 | 380
UGGUCAUCAUCAGGAUAUUAACAUGGGCUACAUUAAGAAGGGAUAGUGAGAUAGGAACUGAAACAUGAGGAUCACCCAUGUUGU | 96.9 | 44.2 | – | –
GCAGUAAAUAAAUGCACAUGAGGAUCACCCAUGUGGGAGGCACAGGAUAUCGCACCAUAGUGGCGCGAGAAGGGUGAUAAUCUC | 416 | 57.8 | – | –
GGGCCCGGUGUGAGGAUAUGCUCGGGUAAACUCGGGCAGAAGGCACAUGAGGAUCACCCAUGUAAGCCGGGCCC | – | – | 13.8 | 14.6

Source: the EternaBench riboswitch data
